Assay results published in publication PMC5766731 (Clinical Pharmacokinetics, 2017).
Where two headings read alike, the source gives them in different places.

Experiments:
[1] = Part I single ascending-dose pharmacokinetics; assay type: in vivo, human; conditions: for t max / AUCt / AUC∞ / C max / CL/F_obs / V z/F_obs / t ½ / λz: part I, fasted; for t max: mean (range) per footnote; for AUCt / AUC∞ / C max / CL/F_obs / V z/F_obs / t ½ / λz: mean ± SD
[2] = Part I urinary recovery of ZYAN1; assay type: in vivo, human; conditions: for Amount recovered [mean ± SD] / Percentage recovered [mean ± SD]: urine, part I
In short: (§1)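 Urine collected pre-dose and over 0–12, 12–24, 24–36 and 36–48 h: after the single dose (10–300 mg, part I) or after each alternate-day dose on Days 1, 3 and 5 (part II). Total volume recorded; 5 mL aliquots stored at –80 ± 10 °C. Acetonitrile precipitation and LC-MS/MS with analog internal standard, urine calibration 2–5000 ng/mL, LLOQ 2 ng/mL. Amount and percentage of dose recovered calculated.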

[3] = Part II urinary recovery of ZYAN1; assay type: in vivo, human; conditions: urine
In short: as §1

[4] = test system: serum erythropoietin (EPO), hemoglobin, hematocrit, reticulocyte count; test: Part I pharmacodynamics; assay type: in vivo, human; conditions: for mean serum EPO C max: placebo 9.6 mIU/L
In short: (§2)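 Serum EPO, hemoglobin, hematocrit and reticulocyte count were measured in blood taken before and after oral dosing. Regimens: part I single fasted doses 10–300 mg vs placebo; part II 100–300 mg on Days 1, 3, 5 vs placebo; part III single 150 mg, fasted vs fed, men and women. EPO expressed baseline-corrected. Post-dose vs baseline compared by paired two-sided t test, α = 0.05.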

[5] = test system: serum erythropoietin (EPO), hemoglobin, hematocrit, reticulocyte count; test: Part II pharmacodynamics; assay type: in vivo, human; conditions: for serum EPO C max: placebo 11.0 mIU/L
In short: as §2

[6] = Part II safety assessment; assay type: in vivo, human
In short: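 Safety monitored under ICH-GCP in each part (single 10–300 mg; alternate-day 100–300 mg; 150 mg fasted/fed crossover). Assessments: adverse events coded with MedDRA version 18.0, clinical examinations, frequent vital signs, 12-lead ECGs, clinical laboratory tests, and continuous ECG for 24 h post-dose in parts I and II. Post-dose vs baseline compared by paired two-sided t test, α = 0.05.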

serum EPO levels = conditions: acute pharmacodynamic animal model; cited from earlier work
[7] = after oral dosing across the species tested; cited from earlier work
[8] = rats, oral route; cited from earlier work
[9] = rats, 1-month toxicity study; cited from earlier work
[10] = dogs, cited from earlier work
[11] = cited from earlier work

O=C(O)CNC(=O)c1c(O)c2ccccc2n(OCC2CC2)c1=O [ZYAN1]
dose proportionality of C max and AUC ([1]; 30-fold single dose range, slight deviation at higher doses): almost dose-proportional increase
V d, range ([1]; across single doses 10-300 mg): 28 to 47 L
apparent oral CL, range ([1]; across single doses 10-300 mg): 2 to 2.9 L/h
t max ([1]; single oral dose 10 mg): 2.50 (1.50–3.00) h
AUCt ([1]; single oral dose 10 mg): 3597.269 ± 549.116 ng·h/mL
AUC∞ ([1]; single oral dose 10 mg): 3659.531 ± 551.508 ng·h/mL
C max ([1]; single oral dose 10 mg): 566.467 ± 163.031 ng/mL
CL/F_obs ([1]; single oral dose 10 mg): 2784.592 ± 417.679 mL/h
V z/F_obs ([1]; single oral dose 10 mg): 27,683.707 ± 4805.113 mL
t ½ ([1]; single oral dose 10 mg): 6.976 ± 1.390 h
λz ([1]; single oral dose 10 mg): 0.102 ± 0.019 h⁻¹
t max ([1]; single oral dose 25 mg): 1.25 (1.00–2.50) h
AUCt ([1]; single oral dose 25 mg): 9177.789 ± 2359.163 ng·h/mL
AUC∞ ([1]; single oral dose 25 mg): 9269.839 ± 2396.986 ng·h/mL
C max ([1]; single oral dose 25 mg): 1634.500 ± 299.429 ng/mL
CL/F_obs ([1]; single oral dose 25 mg): 2870.759 ± 817.646 mL/h
V z/F_obs ([1]; single oral dose 25 mg): 27,950.696 ± 5329.29 mL
t ½ ([1]; single oral dose 25 mg): 6.917 ± 0.923 h
λz ([1]; single oral dose 25 mg): 0.102 ± 0.016 h⁻¹
t max ([1]; single oral dose 50 mg): 2.25 (1.00–5.00) h
AUCt ([1]; single oral dose 50 mg): 24,518.328 ± 5125.235 h·ng/mL
AUC∞ ([1]; single oral dose 50 mg): 24,847.379 ± 5242.290 h·ng/mL
C max ([1]; single oral dose 50 mg): 2959.333 ± 686.898 ng/mL
CL/F_obs ([1]; single oral dose 50 mg): 2084.748 ± 417.943 mL/h
V z/F_obs ([1]; single oral dose 50 mg): 30,578.971 ± 10,323.282 mL
t ½ ([1]; single oral dose 50 mg): 10.434 ± 3.857 h
λz ([1]; single oral dose 50 mg): 0.074 ± 0.024 h⁻¹
t max ([1]; single oral dose 100 mg): 2.25 (1.00–5.00) h
AUCt ([1]; single oral dose 100 mg): 46,844.762 ± 13,259.837 h·ng/mL
AUC∞ ([1]; single oral dose 100 mg): 47,320.651 ± 13,358.696 h·ng/mL
C max ([1]; single oral dose 100 mg): 6745.000 ± 1958.132 ng/mL
CL/F_obs ([1]; single oral dose 100 mg): 2271.507 ± 686.413 mL/h
V z/F_obs ([1]; single oral dose 100 mg): 33,572.508 ± 10,971.959 mL
t ½ ([1]; single oral dose 100 mg): 10.685 ± 3.249 h
λz ([1]; single oral dose 100 mg): 0.071 ± 0.023 h⁻¹
t max ([1]; single oral dose 150 mg): 3.00 (2.50–5.00) h
AUCt ([1]; single oral dose 150 mg): 54,401.071 ± 12,592.181 h·ng/mL
AUC∞ ([1]; single oral dose 150 mg): 54,672.481 ± 12,686.075 h·ng/mL
C max ([1]; single oral dose 150 mg): 8119.333 ± 1269.627 ng/mL
CL/F_obs ([1]; single oral dose 150 mg): 2891.042 ± 782.208 mL/h
V z/F_obs ([1]; single oral dose 150 mg): 46,536.434 ± 9434.457 mL
t ½ ([1]; single oral dose 150 mg): 11.357 ± 1.616 h
λz ([1]; single oral dose 150 mg): 0.062 ± 0.008 h⁻¹
t max ([1]; single oral dose 200 mg): 2.25 (1.50–5.00) h
AUCt ([1]; single oral dose 200 mg): 76,515.016 ± 6992.709 h·ng/mL
AUC∞ ([1]; single oral dose 200 mg): 76,728.333 ± 7061.227 h·ng/mL
C max ([1]; single oral dose 200 mg): 12,080.667 ± 3430.123 ng/mL
CL/F_obs ([1]; single oral dose 200 mg): 2625.566 ± 248.239 mL/h
V z/F_obs ([1]; single oral dose 200 mg): 36,035.031 ± 6400.263 mL
t ½ ([1]; single oral dose 200 mg): 9.502 ± 1.270 h
λz ([1]; single oral dose 200 mg): 0.074 ± 0.01 h⁻¹
t max ([1]; single oral dose 300 mg): 2.00 (1.00–5.00) h
AUCt ([1]; single oral dose 300 mg): 115,898.815 ± 45,549.563 h·ng/mL
AUC∞ ([1]; single oral dose 300 mg): 116,226.587 ± 45,834.174 h·ng/mL
C max ([1]; single oral dose 300 mg): 17,858.333 ± 2899.189 ng/mL
CL/F_obs ([1]; single oral dose 300 mg): 2835.924 ± 799.195 mL/h
V z/F_obs ([1]; single oral dose 300 mg): 38,836.681 ± 12,903.706 mL
t ½ ([1]; single oral dose 300 mg): 9.484 ± 1.325 h
λz ([1]; single oral dose 300 mg): 0.074 ± 0.011 h⁻¹
t ½, range ([1]; single doses 10-300 mg): 6.9 to 11.3 h
median time to C max (t max) ([1]; single doses 10-300 mg (30-fold range)): approximately 2.5 h
urinary excretion of intact ZYAN1, average ([2]; healthy subjects): 36%
Amount recovered [mean ± SD] ([2]; single oral dose 10 mg): 3.63 ± 1.02 mg
Percentage recovered [mean ± SD] ([2]; single oral dose 10 mg): 36.270 ± 10.245%
Amount recovered [mean ± SD] ([2]; single oral dose 25 mg): 9.45 ± 1.76 mg
Percentage recovered [mean ± SD] ([2]; single oral dose 25 mg): 37.798 ± 7.059%
Amount recovered [mean ± SD] ([2]; single oral dose 50 mg): 18.99 ± 3.36 mg
Percentage recovered [mean ± SD] ([2]; single oral dose 50 mg): 37.995 ± 6.718%
Amount recovered [mean ± SD] ([2]; single oral dose 100 mg): 41.13 ± 12.06 mg
Percentage recovered [mean ± SD] ([2]; single oral dose 100 mg): 41.130 ± 12.064%
Amount recovered [mean ± SD] ([2]; single oral dose 150 mg): 56.23 ± 17.26 mg
Percentage recovered [mean ± SD] ([2]; single oral dose 150 mg): 37.485 ± 11.508%
Amount recovered [mean ± SD] ([2]; single oral dose 200 mg): 62.83 ± 18.11 mg
Percentage recovered [mean ± SD] ([2]; single oral dose 200 mg): 31.417 ± 9.056%
Amount recovered [mean ± SD] ([2]; single oral dose 300 mg): 82.66 ± 39.25 mg
Percentage recovered [mean ± SD] ([2]; single oral dose 300 mg): 27.555 ± 13.083%
Amount recovered [mean ± SD] ([3]; 100 mg, Day 1): 50.13 ± 14.99 mg
Percentage recovered [mean ± SD] ([3]; 100 mg, Day 1): 50.132 ± 14.998%
Amount recovered [mean ± SD] ([3]; 100 mg, Day 3): 41.00 ± 11.07 mg
Percentage recovered [mean ± SD] ([3]; 100 mg, Day 3): 41.001 ± 11.071%
Amount recovered [mean ± SD] ([3]; 100 mg, Day 5): 50.14 ± 12.16 mg
Percentage recovered [mean ± SD] ([3]; 100 mg, Day 5): 50.137 ± 12.160%
Amount recovered [mean ± SD] ([3]; 150 mg, Day 1): 52.77 ± 6.85 mg
Percentage recovered [mean ± SD] ([3]; 150 mg, Day 1): 35.178 ± 4.566%
Amount recovered [mean ± SD] ([3]; 150 mg, Day 3): 54.64 ± 13.35 mg
Percentage recovered [mean ± SD] ([3]; 150 mg, Day 3): 36.427 ± 8.900%
Amount recovered [mean ± SD] ([3]; 150 mg, Day 5): 44.23 ± 8.18 mg
Percentage recovered [mean ± SD] ([3]; 150 mg, Day 5): 29.488 ± 5.453%
Amount recovered [mean ± SD] ([3]; 200 mg, Day 1): 64.95 ± 25.50 mg
Percentage recovered [mean ± SD] ([3]; 200 mg, Day 1): 32.474 ± 12.749%
Amount recovered [mean ± SD] ([3]; 200 mg, Day 3): 66.09 ± 8.74 mg
Percentage recovered [mean ± SD] ([3]; 200 mg, Day 3): 33.044 ± 4.371%
Amount recovered [mean ± SD] ([3]; 200 mg, Day 5): 75.76 ± 12.76 mg
Percentage recovered [mean ± SD] ([3]; 200 mg, Day 5): 37.880 ± 6.381%
Amount recovered [mean ± SD] ([3]; 300 mg, Day 1): 82.97 ± 35.69 mg
Percentage recovered [mean ± SD] ([3]; 300 mg, Day 1): 27.656 ± 11.899%
Amount recovered [mean ± SD] ([3]; 300 mg, Day 3): 92.22 ± 41.92 mg
Percentage recovered [mean ± SD] ([3]; 300 mg, Day 3): 30.741 ± 13.972%
Amount recovered [mean ± SD] ([3]; 300 mg, Day 5): 99.15 ± 34.40 mg
Percentage recovered [mean ± SD] ([3]; 300 mg, Day 5): 33.050 ± 11.466%
EPO response vs placebo ([4]; doses up to 150 mg): not markedly different from placebo
mean serum EPO C max ([4]; single dose 10 mg): 6.6 mIU/L
mean serum EPO C max ([4]; single dose 300 mg): 79.9 mIU/L
initiation of EPO rise after ZYAN1 administration ([4]; single dose, as early as): 6 h
hemoglobin increase observed in most of the subjects ([4]; single dose, more consistent from 100 mg and above): > 0.5 gm%
lag in time to EPO C max from pharmacokinetic t max ([5]; multiple dosing, similar to single dosing): 6 to 8 h
serum EPO C max ([5]; part II, 100 mg on Days 1, 3, 5): 14.4 mIU/L
serum EPO C max ([5]; part II, 300 mg on Days 1, 3, 5): 60.5 mIU/L
hemoglobin increase on any timepoint, seen in more subjects than placebo ([5]; part II, higher threshold): > 1.0 gm%
Adverse events (Test) ([6]; MAD 150 mg panel): Headache, dizziness
Adverse events (Test) ([6]; MAD 200 mg panel): Nausea, headache, dizziness, diarrhea, phlebitis
Adverse events (Test) ([6]; MAD 300 mg panel): Supra ventricular extrasystoles, abdominal pain, diarrhea, contusion, back pain, dizziness, headache, nasal congestion, phlebitis
Adverse events (Test) ([6]; MSD 100 mg panel (multiple dose)): Headache, dizziness
severity of treatment-related AEs ([6]; part II (ZYAN1 and placebo subjects)): all grade 1 in severity, with the exception of dizziness in two subjects, which was classified as grade 2 in severity
subjects with AEs possibly related to study treatment ([6]; part II, 16 AEs in 11 subjects, placebo 63%): 46%
serum EPO levels (serum EPO levels): dose-related increase
oral absorption and bioavailability [7]: well-absorbed and highly bioavailable
tolerated dose, single-dose study [8]: up to 800 mg/kg
maximum tolerated dose (MTD) [9]: 60 mg/kg
maximum tolerated dose (MTD) ([10]; 1-month toxicity study): 15 mg/kg
no observed adverse effect level (NOAEL) ([10]; 28-day toxicity study): 5 mg/kg
effect of acute and chronic kidney failure models on pharmacokinetics ([11]; rats vs normal control rats): did not alter the pharmacokinetics
increase in the exposure after complete removal of both kidneys ([11]; rats): 2 fold
